1 compound from PMC5484535 (Bioorganic & medicinal chemistry, 2016) can be followed below.

What is called inhibition is the relative decrease from the control value, in per cent.

Molecules are shown by their SMILES.

Test [1] has as its target T1, TAK1 (Homo sapiens, UniProt O43318).
T1 sequence (O43318 1-606): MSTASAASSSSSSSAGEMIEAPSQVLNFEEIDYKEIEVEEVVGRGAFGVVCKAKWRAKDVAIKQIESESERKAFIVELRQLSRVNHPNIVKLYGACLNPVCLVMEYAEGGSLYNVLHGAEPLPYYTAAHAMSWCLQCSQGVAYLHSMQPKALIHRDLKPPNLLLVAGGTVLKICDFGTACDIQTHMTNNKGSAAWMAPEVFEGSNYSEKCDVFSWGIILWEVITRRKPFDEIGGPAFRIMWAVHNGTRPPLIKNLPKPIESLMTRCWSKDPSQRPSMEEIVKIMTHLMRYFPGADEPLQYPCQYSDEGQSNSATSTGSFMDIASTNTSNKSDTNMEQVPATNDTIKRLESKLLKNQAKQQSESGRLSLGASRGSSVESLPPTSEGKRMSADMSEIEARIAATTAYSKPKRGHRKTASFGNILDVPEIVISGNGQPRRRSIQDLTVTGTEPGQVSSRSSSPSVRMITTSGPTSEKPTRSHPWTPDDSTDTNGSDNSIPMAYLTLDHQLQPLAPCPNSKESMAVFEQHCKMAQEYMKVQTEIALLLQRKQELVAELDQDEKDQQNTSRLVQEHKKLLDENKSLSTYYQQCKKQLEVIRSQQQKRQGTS
Briefly: KiNativ live-cell profiling in SK-CO-1 cells. It counts as binding. Conditions: 1 μM.

For another test, the target named is T2, MAP2K5 (Homo sapiens, UniProt Q13163).
T2 sequence (Q13163 1-448): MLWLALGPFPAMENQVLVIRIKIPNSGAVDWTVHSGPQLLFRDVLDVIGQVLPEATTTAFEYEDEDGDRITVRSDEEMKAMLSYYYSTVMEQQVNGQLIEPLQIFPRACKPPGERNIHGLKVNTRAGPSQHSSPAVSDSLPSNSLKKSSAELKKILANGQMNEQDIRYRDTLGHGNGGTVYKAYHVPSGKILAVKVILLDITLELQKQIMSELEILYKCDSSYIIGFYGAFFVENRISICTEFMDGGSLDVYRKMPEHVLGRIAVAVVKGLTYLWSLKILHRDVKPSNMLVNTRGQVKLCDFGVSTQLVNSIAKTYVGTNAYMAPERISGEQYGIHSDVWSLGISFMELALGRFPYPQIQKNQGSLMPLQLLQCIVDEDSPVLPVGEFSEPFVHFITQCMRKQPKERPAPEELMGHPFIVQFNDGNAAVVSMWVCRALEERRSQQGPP
Briefly: KiNativ live-cell profiling in SK-CO-1 cells. Format: binding. The note with it: read-out: Inhibition (%) MAP2K5.

Another test deals with T3, ARAF (Homo sapiens, UniProt P10398).
T3 sequence (P10398 1-606): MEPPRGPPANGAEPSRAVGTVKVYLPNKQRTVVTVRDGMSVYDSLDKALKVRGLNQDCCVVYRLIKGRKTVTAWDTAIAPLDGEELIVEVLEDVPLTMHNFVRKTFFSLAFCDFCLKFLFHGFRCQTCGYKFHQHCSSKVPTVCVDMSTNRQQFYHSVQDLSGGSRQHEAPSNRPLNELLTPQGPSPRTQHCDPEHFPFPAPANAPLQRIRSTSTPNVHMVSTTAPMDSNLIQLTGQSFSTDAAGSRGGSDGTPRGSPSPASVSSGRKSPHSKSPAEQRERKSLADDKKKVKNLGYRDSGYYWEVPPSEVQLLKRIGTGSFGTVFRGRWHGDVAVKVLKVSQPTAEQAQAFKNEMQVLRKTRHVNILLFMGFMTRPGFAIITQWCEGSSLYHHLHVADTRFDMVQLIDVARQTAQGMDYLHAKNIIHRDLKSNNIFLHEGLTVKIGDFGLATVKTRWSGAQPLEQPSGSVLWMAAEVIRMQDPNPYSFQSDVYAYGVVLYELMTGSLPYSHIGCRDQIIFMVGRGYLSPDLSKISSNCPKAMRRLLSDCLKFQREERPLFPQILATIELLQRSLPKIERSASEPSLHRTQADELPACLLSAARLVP
The experiment in a line: KiNativ live-cell profiling in SK-CO-1 cells. Conditions: read-out: Inhibition (%) ARAF. It counts as binding.

In the next test the target is T4, MAP2K6 (Homo sapiens, UniProt P52564).
T4 sequence (P52564 1-334): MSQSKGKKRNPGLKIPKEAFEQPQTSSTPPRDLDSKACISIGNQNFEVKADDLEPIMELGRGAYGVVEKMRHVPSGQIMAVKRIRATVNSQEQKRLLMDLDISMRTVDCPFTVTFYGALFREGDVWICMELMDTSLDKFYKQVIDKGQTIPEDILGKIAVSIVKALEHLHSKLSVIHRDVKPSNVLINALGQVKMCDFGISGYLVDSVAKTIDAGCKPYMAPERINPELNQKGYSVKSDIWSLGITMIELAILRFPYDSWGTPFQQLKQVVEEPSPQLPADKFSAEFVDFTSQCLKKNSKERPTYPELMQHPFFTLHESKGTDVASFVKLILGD
Briefly: KiNativ live-cell profiling in SK-CO-1 cells. It counts as binding. Conditions: read-out: Inhibition (%) MAP2K6.

Test [2] has as its target T1, TAK1. Briefly: Competitive pulldown of TAK1 with biotinylated probe 27 in H358 and H23 cells. It counts as cell-based. The note with it: 10 μM compound, 6 h, washout, lysate + 1 μM 27. The essentials: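 H358 and H23 NSCLC cells (KRAS G12C) were exposed to test compound at 1 or 10 μM for 6 h. Drug medium was removed, and cells were rinsed twice with cold PBS and lysed in MPER buffer. Lysates were incubated overnight at 4 °C with 1 μM biotinylated probe and pulled down on streptavidin beads. Recovered TAK1 was detected by immunoblotting.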

Test [3] deals with synovial fibroblasts from an RA patient (RA2159). Briefly: Cytokine secretion by activated RA synovial fibroblasts. It counts as cell-based, human. Conditions: 3 μM; TNFα, IL-1α or Poly(I:C) activation. The essentials: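 Primary human RA synovial fibroblasts (lot RA2159) were seeded at 1000 cells/well, grown ~24 h, then starved overnight and ~4 h in 0.1% BSA. Pooled supernatants (duplicates) were diluted 1:3 for 48-analyte Luminex measurement and iMLR modeling.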

Consider `C=CC(=O)Nc1ccccc1Oc1nc(Nc2cnn(CCOC)c2)ncc1Cl` [Compound 25], for which the “binding to TAK1 in KiNativ assay” value at TAK1 [1] is “could not detect binding to TAK1”. Further, the inhibition at 1 µM on MAP2K5 was -59.6%; on ARAF it was -15.8%; on MAP2K6, -21.6%. Further, on TAK1 [2], the “blocking of labeling of TAK1 by 27” value is listed as “only partially blocked labeling of TAK1”. For the same compound, the “normalization of induced cytokine secretion” value in test [3] is given as “normalized cytokine secretion”.
